According to article PMC8349895 (Bioorganic & medicinal chemistry letters, 2021):

How the values were obtained:
hM1 [1] = target: T1, hM1 (Homo sapiens, UniProt P11229); assay: Calcium mobilization PAM assay in hM1-CHO cells with EC20 acetylcholine; format: cell-based; settings: PAM mode
T1 sequence (P11229 1-460): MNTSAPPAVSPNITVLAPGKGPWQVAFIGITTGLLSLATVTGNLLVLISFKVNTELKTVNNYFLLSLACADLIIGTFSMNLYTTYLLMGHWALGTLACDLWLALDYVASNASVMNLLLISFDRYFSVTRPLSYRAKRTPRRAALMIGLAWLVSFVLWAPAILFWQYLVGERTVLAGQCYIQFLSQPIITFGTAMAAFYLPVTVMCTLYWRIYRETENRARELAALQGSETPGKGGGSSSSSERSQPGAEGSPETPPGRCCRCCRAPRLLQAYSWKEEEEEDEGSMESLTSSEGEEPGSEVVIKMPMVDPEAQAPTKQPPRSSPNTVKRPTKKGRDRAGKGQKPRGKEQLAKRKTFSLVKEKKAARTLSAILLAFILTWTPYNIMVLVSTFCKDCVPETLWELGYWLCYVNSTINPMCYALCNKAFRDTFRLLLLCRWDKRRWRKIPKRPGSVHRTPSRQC

[2] = Predicted hepatic clearance, human; format: in vitro ADME
hM1 [3] = target: T1, hM1; assay: Calcium mobilization agonist mode in hM1-CHO cells, no exogenous ACh; format: cell-based; settings: no exogenous acetylcholine
Procedure, shortened: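 Calcium mobilization in CHO cells expressing human M1, run without added acetylcholine to measure direct agonist activity and derive agonist EC50. Values are means of one to three independent experiments, each run in triplicate.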

[4] = Predicted hepatic clearance, rat; format: in vitro ADME
hM4 = target: T2, hM4 (Homo sapiens, UniProt P08173); assay: Calcium mobilization PAM selectivity assay, hM4; format: cell-based
T2 sequence (P08173 1-479): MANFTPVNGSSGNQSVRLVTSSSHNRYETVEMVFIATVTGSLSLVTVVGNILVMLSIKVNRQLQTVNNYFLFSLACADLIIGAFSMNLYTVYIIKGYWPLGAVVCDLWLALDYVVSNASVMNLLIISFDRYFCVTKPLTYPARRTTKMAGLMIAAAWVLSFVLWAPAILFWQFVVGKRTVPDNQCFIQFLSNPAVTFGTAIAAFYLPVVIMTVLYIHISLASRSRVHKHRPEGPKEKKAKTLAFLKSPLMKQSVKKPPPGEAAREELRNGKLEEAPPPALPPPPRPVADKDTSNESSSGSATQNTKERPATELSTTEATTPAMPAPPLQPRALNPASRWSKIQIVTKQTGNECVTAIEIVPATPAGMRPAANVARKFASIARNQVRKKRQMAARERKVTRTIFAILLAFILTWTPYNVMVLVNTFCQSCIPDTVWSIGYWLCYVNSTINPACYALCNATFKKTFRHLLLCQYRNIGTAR

| SMILES | hM1 activity (in words) (hM1 [1]) | hClhep [2] | hM1 agonist activity (hM1 [3]) | rClhep [4] | EC50 (hM4) |
| --- | --- | --- | --- | --- | --- |
| Cn1cc2c(-c3cc(F)c(CN4Cc5nc[nH]c5C4=O)c(F)c3)cccc2n1 [Compound 8a] | inactive | – | – | – | – |
| Cn1cc2cc(-c3ccc(CN4Cc5ncsc5C4=O)c(F)c3)ccc2n1 [Compound 8b] | – | 10.4 mL/min/kg | devoid of any hM1 agonist activity | 43 mL/min/kg | > 10 µM |
| Cn1cc2c(-c3cc(F)c(CN4Cc5ncoc5C4=O)c(F)c3)cccc2n1 [Compound 12a] | inactive | – | – | – | – |
| Cn1cc2c(-c3cc(F)c(CN4Cc5ocnc5C4=O)c(F)c3)cccc2n1 [Compound 12b] | inactive | – | – | – | – |
| Cn1cc2c(-c3cc(F)c(CN4Cc5cnn(CC6CCCO6)c5C4=O)c(F)c3)cccc2n1 (stereo not drawn) [Compound 20a] | – | 18.6 mL/min/kg | devoid of any hM1 agonist activity | 58.7 mL/min/kg | > 10 µM |
| Cc1[nH]cc2c1C(=O)N(Cc1c(F)cc(-c3cccc4nn(C)cc34)cc1F)C2 [Compound 25a] | inactive | – | – | – | – |
